Experimental data from ChEMBL document CHEMBL5038583, “Highly Potent and Selective Butyrylcholinesterase Inhibitors for Cognitive Improvement and Neuroprotection” (J Med Chem, 2021).
The source made the active and inactive calls. The calls are words filed in the database; no cut-off is given here.

Key:
[1] = Ratio of drug concentration in brain to plasma of ICR mouse at 10 mg/kg, po measured after 4 hrs; type: ADME, organism-based
In short: (§1)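 ICR mice given 10 mg/kg orally in 5% DMSO/40% PEG400/55% saline (1 mg/mL). Blood (retro-orbital) and brain collected at 30, 60, 120 and 240 min. Brain homogenized in 2 volumes PBS, extracted with ethyl acetate, dried and reconstituted in mobile phase. Plasma processed as in the rat study; LC/MS/MS. Brain/plasma ratios from exposures, AUC(B) vs AUC(P).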

[2] = system: PC-12; test: Cytotoxicity against rat PC-12 cells assessed as reduction in cell viability incubated for 24 hrs by MTT assay; type: functional, cell-based; conditions: PC-12, 24 h
In short: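 Cells seeded at 1 × 10⁴/well in DMEM with 10% FBS and left overnight, then given compound (DMSO stock diluted in DMEM) for 24 h at 37 °C. MTT added for 4 h, formazan dissolved in DMSO, absorbance read at 492 nm. Viability taken as OD treated/OD DMEM × 100%; IC50 from three independent experiments, mean SD.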

[3] = system: Mus musculus; test: Anti-alzheimer activity in amyloid beta(1 to 42)-induced ICR mouse model of cognitive impairment assessed as simplification of trajectories at 15 mg/kg, ig administered at days 2 to 14 by Morris water maze test; type: functional, organism-based
In short: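 ICR mice, n = 8 per group. Aggregated Aβ1-42 (5 mM DMSO stock incubated 24 h at 37 °C in saline at 2 mg/mL) given 10 μg per mouse icv on day 1; saline icv for sham. Compound 15 mg/kg intragastric on days 2−14; donepezil reference. Morris water maze training days 9−13, probe trial day 14; tracks recorded; mean ± SD.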

[4] = Metabolic stability in human liver microsomes assessed as intrinsic clearance at 1 uM measured upto 45 mins in presence of NADPH by LC/MS/MS analysis; type: ADME, Microsome; conditions: read-out: CLH
In short: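 Human liver microsomes 0.5 mg/mL, compound 1 μM final, NADPH 2 mM, at 37 °C. Reactions stopped at 0, 5, 15, 30 and 45 min with acetonitrile containing imipramine internal standard. LC/MS/MS quantitation relative to 0 min; initial rates used for t1/2 and intrinsic clearance; ketanserin as assay control. Mean of two independent experiments.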

[5] = system: SH-SY5Y; test: Neuroprotective activity against glutamate-induced cytotoxicity in human SH-SY5Y cells at 10 uM pretreated for 2 hrs followed by glutamate stimulation and measured after 24 hrs by MTT assay; type: functional, cell-based; conditions: time 26.0 hrs
In short: (§2)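 SH-SY5Y cells seeded at 5000 per well and grown 24 h. Pretreated 2 h with compound (2.5 or 10 μM, diluted in DMEM from 10⁻¹ M DMSO stock), then H₂O₂ 200 μM, glutamate 20 mM or aggregated Aβ1-42 15 μM for 24 h. MTT added for 4 h, formazan dissolved in DMSO, absorbance read at 492 nm. Viability relative to untreated control; mean ± SEM, n = 3.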

[6] = biological target: Cholinesterase (Homo sapiens, UniProt P06276); test: Inhibition of human serum BChE using butyrylthiocholine iodide as substrate preincubated for 20 mins followed by substrate addition and measured after 2 mins by DTNB-reagent based Ellman's method
Chain of Cholinesterase (P06276 whole entry): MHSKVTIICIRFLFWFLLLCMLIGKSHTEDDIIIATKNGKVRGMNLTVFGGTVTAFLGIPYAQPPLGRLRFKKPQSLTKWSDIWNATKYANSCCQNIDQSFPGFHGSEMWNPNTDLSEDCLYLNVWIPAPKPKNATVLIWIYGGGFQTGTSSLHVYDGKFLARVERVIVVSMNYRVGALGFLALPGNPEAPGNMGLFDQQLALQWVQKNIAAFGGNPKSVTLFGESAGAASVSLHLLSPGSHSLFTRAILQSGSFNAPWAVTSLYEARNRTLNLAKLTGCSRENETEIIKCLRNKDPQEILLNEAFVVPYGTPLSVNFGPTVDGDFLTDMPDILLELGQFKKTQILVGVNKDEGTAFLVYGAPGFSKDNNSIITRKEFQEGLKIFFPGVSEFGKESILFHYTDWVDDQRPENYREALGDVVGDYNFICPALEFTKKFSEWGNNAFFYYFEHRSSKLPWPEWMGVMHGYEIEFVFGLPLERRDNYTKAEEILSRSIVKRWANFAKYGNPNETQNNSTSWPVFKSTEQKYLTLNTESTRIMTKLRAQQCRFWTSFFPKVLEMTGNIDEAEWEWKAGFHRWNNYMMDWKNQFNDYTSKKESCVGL
In short: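 hBChE at 0.015 units/mL with DTNB in phosphate buffer pH 8.0, preincubated 20 min at room temperature with at least six concentrations (10⁻⁴−10⁻⁹). Butyrylthiocholine iodide (0.075 M solution) added; A412 read after 2 min at 25 °C. IC50 from % activity vs log concentration; triplicates in at least three runs.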

[7] = Tmax in overnight fasted Sprague-Dawley rat at 10 mg/kg, iv measured upto 1440 mins by LC/MS/MS analysis; type: ADME, organism-based; conditions: in vivo
In short: (§3)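 Male SD rats (180−220 g), n = 8 per route, fasted overnight with water available. Single 10 mg/kg dose p.o. or i.v. in DMSO/PEG400/saline (10:80:10). Retro-orbital blood taken into heparinized tubes at 1–1440 min. Plasma precipitated with methanol containing theophylline internal standard, then LC/MS/MS against a blank-plasma standard curve. Parameters from noncompartmental extravascular analysis; mean ± SD.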

[8] = system: Mus musculus; test: Anti-alzheimer activity in scopolamine-induced ICR mouse model of cognitive impairment assessed as simplification of trajectories at 30 mg/kg, ig administered for 10 consecutive days by Morris water maze test; type: functional, organism-based
In short: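 Male ICR mice (8−10 weeks, 18−20 g), n = 8 per group. Compound at 15 or 30 mg/kg intragastric in DMSO/saline (10:90), given 30 min before scopolamine 3 mg/kg i.p., for 10 consecutive days; tacrine 15 mg/kg as reference. Morris water maze: 5 days of training, probe trial on day 6 with platform removed. Escape latency and trajectory recorded; mean ± SD.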

[9] = Hepatotoxicity in ICR mouse assessed as change in alanine aminotransferase activity at 1 g/kg, ig administered daily for 14 days measured upto 36 hrs post-administration; type: toxicity; conditions: in vivo, po, 1000 mg/kg, 336 h, time 14 day
In short: (§4)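 Heparinized serum from ICR mice taken at 8, 22 and 36 h after oral compound or saline control; AST and ALT activities measured.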

[10] = system: SH-SY5Y; test: Neuroprotective activity against amyloid beta (1 to 42)-induced cytotoxicity in human SH-SY5Y cells at 2.5 uM pretreated for 2 hrs followed by amyloid beta (1 to 42) stimulation and measured after 24 hrs by MTT assay; type: functional, cell-based; conditions: time 26.0 hrs; in short: as §2
[11] = Effective permeability of the compound in pH 7.4 PBS/EtOH (70:30) at 100 ug/ml incubated for 18 hrs by PAMPA-BBB assay; type: ADME; conditions: dose 100 µg/ml, read-out: Peff
In short: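 PAMPA-BBB with porcine brain lipid in dodecane (20 mg/mL) on PVDF filter. Donor holds compound at 100 μg/mL final (from 5 mg/mL DMSO stock) in PBS pH 7.4/EtOH 70:30; acceptor holds the same buffer. Incubated 18 h at 25 °C; donor and acceptor concentrations by UV at five wavelengths. Four wells, at least three runs, nine permeability standards; mean ± SD.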

[12] = Ratio of drug concentration in brain to plasma of ICR mouse at 10 mg/kg, po measured after 0.5 hrs; type: ADME, organism-based; in short: as §1
[13] = Acute toxicity in ICR mouse assessed as abnormal behaviour at 1 g/kg, ig administered […]; conditions: in vivo, po, 1000 mg/kg
In short: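 Single dose of 1 g/kg given intragastrically on day 1 to overnight-fasted mice (15−18 g), suspended in 5% DMSO, 40% PEG 400, 55% saline. Male and female groups (n = 9), with vehicle controls. Death, daily behaviour and body mass followed over the next 2 weeks.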

[14] = Tmax in overnight fasted Sprague-Dawley rat at 10 mg/kg, po measured upto 1440 mins by LC/MS/MS analysis; type: ADME, organism-based; conditions: in vivo, 24 h; in short: as §3
[15] = Cmax in ICR mouse plasma at 10 mg/kg, po measured upto 240 mins; type: ADME, organism-based; set-up: route oral, dose 10 mg/kg, time <=240; in short: as §1
[16] = Hepatotoxicity in ICR mouse assessed as change in aspartate aminotransferase activity at 1 g/kg, ig administered daily for 14 days measured upto 36 hrs post-administration; type: toxicity; conditions: in vivo, po, 1000 mg/kg, 336 h, time 14 day; in short: as §4
[17] = AUC (0 to t) in overnight fasted Sprague-Dawley rat at 10 mg/kg, po measured upto 1440 mins by LC/MS/MS analysis; type: ADME, organism-based; set-up: route oral, dose 10 mg/kg, time <=1440; conditions: in vivo; in short: as §3

Nc1nonc1-c1nc2ccccc2n1CC(=O)Nc1cnc2ccccc2c1
Kp at 4 h [1]: 1.54 | IC50 [2]: 33.5 µM | Activity [3]: Active | CLint scaled at 1 µM [4]: 10.9 mL/min/kg | Activity [5]: Active | IC50 [6]: 0.016 µM | Tmax [7]: 1.02 min | Activity [8]: Active | Activity [9]: Non-Toxic | Activity [10]: Active | Papp at 18 h, 100 ug/ml [11]: 4.45 ×10⁻⁶ cm/s | Kp at 0.5 h [12]: 1.54 | Activity [13]: Non-Toxic | Tmax [14]: 570 min | Cmax [15]: 49.9 ng/mL | Activity [16]: Non-Toxic | AUC(0-t) at 24 h [17]: 628 ng·h/mL
